Data reported in ChEMBL document CHEMBL1149852, “Antimycobacterial serratamolides and diacyl peptoglucosamine derivatives from Serratia sp” (2008).

How the values were obtained:
Type in all cases: functional
[1] = system: Mycolicibacterium diernhoferi; experiment: Antimycobacterial activity against Mycobacterium diernhoferi
How it was run: (§1)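 Broth microdilution MIC. Purified compound given as serial 2-fold dilutions in Mueller-Hinton broth in 96-well plates. Inoculum made by scraping colonies from EBS agar plates (EBS: casein peptone 0.5%, glucose 0.5%, meat/yeast extract 0.1% each, 50 mM HEPES, pH 7.0) into EBS medium, then added to 5 × 10^5 CFU/mL. MIC taken as lowest concentration inhibiting 99% of inoculum.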

[2] = system: Mycolicibacterium phlei; experiment: Antimycobacterial activity against Mycobacterium phlei; how it was run: as §1
[3] = system: Mycolicibacterium smegmatis; experiment: Antimycobacterial activity against Mycobacterium smegmatis; how it was run: as §1

Measured: MIC

CCCCCCCCC[C@@H]1CC(=O)N[C@@H](CO)C(=O)O[C@H](CCCCCCC)CC(=O)N[C@@H](CO)C(=O)O1 [SERRATAMOLIDE C]
180 µM: all assays above

CCCCCCC/C=C\CCCCCCC(=O)N[C@H](C(=O)O[C@H]1O[C@H](CO)[C@@H](O)[C@H](O)[C@H]1NC(=O)CCC)C(C)C
180 µM: all assays above

CCCCCCCC[C@@H]1CC(=O)N[C@@H](CO)C(=O)O[C@H](CCCCCCC)CC(=O)N[C@@H](CO)C(=O)O1 [SERRATAMOLIDE D]
180 µM: all assays above

CCCCCCC[C@@H]1CC(=O)N[C@@H](CO)C(=O)O[C@H](CCCCC)CC(=O)N[C@@H](CO)C(=O)O1 [SERRATAMOLIDE E]
180 µM: all assays above

CCCCCCCCCCCCCCC(=O)N[C@H](C(=O)O[C@H]1O[C@H](CO)[C@@H](O)[C@H](O)[C@H]1NC(=O)CCC)C(C)C
180 µM: all assays above

CCCCCCC[C@@H]1CC(=O)N[C@@H](CO)C(=O)O[C@H](CCCCCC)CC(=O)N[C@@H](CO)C(=O)O1 [SERRATAMOLIDE F]
180 µM: all assays above

CCCCCCCCCCCCCC(=O)N[C@H](C(=O)O[C@H]1O[C@H](CO)[C@@H](O)[C@H](O)[C@H]1NC(=O)CCC)C(C)C
180 µM: all assays above

CCCCCC/C=C\C[C@@H]1CC(=O)N[C@@H](CO)C(=O)O[C@H](CCCCCCC)CC(=O)N[C@@H](CO)C(=O)O1 [SERRATAMOLIDE B]
180 µM: all assays above

CCCCCCC[C@@H]1CC(=O)N[C@@H](CO)C(=O)O[C@H](CCCCCCC)CC(=O)N[C@@H](CO)C(=O)O1 [SERRATAMOLIDE A]
180 µM: all assays above
